Measurements taken from ChEMBL document CHEMBL3612021, “Structure-kinetics relationships of Capadenoson derivatives as adenosine A1 receptor agonists” (Eur J Med Chem, 2015).

Columns and labels:
[1] = biological target: T1, Adenosine receptor A1 (Homo sapiens) (UniProt P30542); test: Displacement of [3H]DPCPX from human adenosine A1 receptor expressed in CHO cell membranes assessed as residence time by competition association assay
T1 sequence (whole entry): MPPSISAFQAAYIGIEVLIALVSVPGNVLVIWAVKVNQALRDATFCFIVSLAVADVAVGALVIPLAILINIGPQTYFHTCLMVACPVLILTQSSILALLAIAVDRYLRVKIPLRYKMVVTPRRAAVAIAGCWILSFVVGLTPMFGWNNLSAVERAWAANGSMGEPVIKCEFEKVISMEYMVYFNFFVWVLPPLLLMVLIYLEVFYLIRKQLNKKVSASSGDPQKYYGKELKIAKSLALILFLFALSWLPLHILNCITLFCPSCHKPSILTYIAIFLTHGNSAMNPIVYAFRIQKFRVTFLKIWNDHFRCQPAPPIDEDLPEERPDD
Procedure, shortened: (§1)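 Competition association assay on CHO cell membranes stably expressing hA1, with [3H]DPCPX as tracer. kon and koff come from these association curves (n ≥ 3, ± SEM). Residence time is shown alongside koff and corresponds to 1/koff in minutes.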

[2] = biological target: T1, Adenosine receptor A1 (Homo sapiens); test: Displacement of [3H]DPCPX from human adenosine A1 receptor expressed in CHO cell membranes assessed as kinetic rate index by measuring ratio of binding at earlier and later time points by competition association assay
Procedure, shortened: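 Dual-point competition association assay with [3H]DPCPX on CHO membranes stably expressing hA1. Specific binding is read at two time points in the presence of the test ligand. KRI is the ratio of binding at the earlier to the later time point (n = 2; both values reported).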

[3] = biological target: T1, Adenosine receptor A1 (Homo sapiens); test: Displacement of [3H]DPCPX from human adenosine A1 receptor expressed in CHO cell membranes assessed as association rate constant by competition association assay; procedure, shortened: as §1
[4] = biological target: T1, Adenosine receptor A1 (Homo sapiens); test: Displacement of [3H]DPCPX from human adenosine A1 receptor expressed in CHO cell membranes assessed as dissociation rate constant by competition association assay; procedure, shortened: as §1
[5] = biological target: T1, Adenosine receptor A1 (Homo sapiens); test: Displacement of [3H]DPCPX from human adenosine A1 receptor expressed in CHO cell membranes at 1 uM by competition association assay
Adenosine receptor A1 = biological target: T2, Adenosine receptor A1 (Homo sapiens, UniProt P30542); test: Agonist activity at human adenosine A1 receptor expressed in CHO cell membranes by [35S]GTPgammaS binding assay; type: functional
T2 sequence (P30542 whole entry): T1 sequence (whole entry)
Procedure, shortened: (§2)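 CHO-hA1 membrane homogenates (3 µg) equilibrated 30 min at 25 °C in 50 mM Tris, 100 mM NaCl, 5 mM MgCl2, 1 mM EDTA, 1 mM DTT, 0.05% BSA, pH 7.4, with 3 µM GDP, saponin and ligand over a concentration range. [35S]GTPγS then added (final 0.3 nM) and incubated 90 min at 25 °C. Filtration on GF/B, ice-cold washes, scintillation counting. n = 3.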

[6] = biological target: T1, Adenosine receptor A1 (Homo sapiens); test: Agonist activity at human adenosine A1 receptor expressed in CHO cell membranes by [35S]GTPgammaS binding assay relative to 100 uM CPA; type: functional; procedure, shortened: as §2
[7] = biological target: Adenosine receptors; A1 & A3 (Homo sapiens) (UniProt P30542+P0DMS8); test: Selectivity for human adenosine A1 receptor expressed in CHO cell membranes over human adenosine A3 receptor expressed in CHO cell membrane; type: cell-based
[8] = biological target: Adenosine receptor A2a (Homo sapiens) (UniProt P29274); test: Displacement of [3H]ZM241385 from human adenosine A2A receptor expressed in HEK293 cell membranes at 1 uM by competition association assay
Adenosine receptor A2a (Homo sapiens), sequence (P29274 whole entry): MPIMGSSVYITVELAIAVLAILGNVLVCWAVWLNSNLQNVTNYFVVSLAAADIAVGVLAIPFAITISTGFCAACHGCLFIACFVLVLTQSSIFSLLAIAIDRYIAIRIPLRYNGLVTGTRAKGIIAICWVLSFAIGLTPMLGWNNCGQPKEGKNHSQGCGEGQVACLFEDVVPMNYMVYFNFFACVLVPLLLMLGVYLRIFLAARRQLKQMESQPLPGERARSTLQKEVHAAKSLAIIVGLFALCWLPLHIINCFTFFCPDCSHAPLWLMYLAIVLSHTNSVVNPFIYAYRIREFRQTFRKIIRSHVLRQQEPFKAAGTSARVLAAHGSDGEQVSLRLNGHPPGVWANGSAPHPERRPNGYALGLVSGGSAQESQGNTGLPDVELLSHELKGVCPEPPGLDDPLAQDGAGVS

[9] = biological target: T3, Adenosine receptor A3 (Homo sapiens) (UniProt P0DMS8); test: Displacement of [3H]PSB11 from human adenosine A3 receptor expressed in CHO cell membranes at 1 uM by competition association assay
T3 sequence (whole entry): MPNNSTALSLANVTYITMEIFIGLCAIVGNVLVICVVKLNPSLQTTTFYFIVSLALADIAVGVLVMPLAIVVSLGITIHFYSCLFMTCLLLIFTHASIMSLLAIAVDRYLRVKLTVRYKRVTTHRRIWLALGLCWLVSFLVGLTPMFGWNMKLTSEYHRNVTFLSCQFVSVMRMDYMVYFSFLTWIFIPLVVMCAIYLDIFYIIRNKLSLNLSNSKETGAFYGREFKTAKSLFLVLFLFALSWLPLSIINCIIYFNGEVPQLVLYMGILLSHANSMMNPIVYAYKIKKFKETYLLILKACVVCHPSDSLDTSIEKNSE
Procedure, shortened: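 Single-point screen at 1 µM measuring displacement of specific [3H]PSB11 binding on CHO cell membranes stably expressing human A3 receptors.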

[10] = biological target: T4, Adenosine receptor A2b (Homo sapiens) (UniProt P29275); test: Displacement of [3H]PSB603 from human adenosine A2B receptor expressed in CHO cell membranes at 1 uM by competition association assay
T4 sequence (whole entry): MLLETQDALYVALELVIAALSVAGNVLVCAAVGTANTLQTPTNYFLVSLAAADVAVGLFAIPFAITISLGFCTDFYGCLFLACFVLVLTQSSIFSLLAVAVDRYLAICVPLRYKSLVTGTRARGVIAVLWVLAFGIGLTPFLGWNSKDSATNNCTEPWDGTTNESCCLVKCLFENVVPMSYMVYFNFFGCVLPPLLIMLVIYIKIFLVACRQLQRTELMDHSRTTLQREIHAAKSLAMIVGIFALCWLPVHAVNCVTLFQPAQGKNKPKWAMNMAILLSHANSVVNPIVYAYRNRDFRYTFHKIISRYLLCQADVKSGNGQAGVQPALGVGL
Procedure, shortened: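 Single-point test at 1 µM measuring percent displacement of specific [3H]PSB603 binding on CHO membranes stably expressing human A2B receptors.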

SMILES	TIME [1] [h]	Ratio [2]	K [3]	K [4] [min⁻¹]	inhibition [5] [%]	EC50 (Adenosine receptor A1) [nM]	Emax [6] [%]	Selectivity ratio [7]	inhibition [8] [%]	inhibition [9] [%]	inhibition [10] [%]
COc1ccc(-c2c(C#N)c(N)nc(SCc3csc(-c4ccc(Cl)c(Cl)c4)n3)c2C#N)cc1	0.877	2.35	1.1 ×10⁶ /M/min	0.019	–	–	–	–	–	–	–
COc1ccc(-c2c(C#N)c(N)nc(SCc3csc(-c4ccc(I)cc4)n3)c2C#N)cc1	1.51	2.07	1.6 ×10⁶ /M/min	0.011	> 80	–	–	–	–	–	–
N#Cc1c(N)nc(SCc2csc(-c3ccc(Cl)cc3)n2)c(C#N)c1-c1ccc2c(c1)OCO2	1.04	2	2.4 ×10⁶ /M/min	0.016	> 80	–	–	–	–	–	–
COc1ccc(-c2c(C#N)c(N)nc(SCc3cscn3)c2C#N)cc1	–	1	–	–	–	1.5	55	> 100	0	50	–
COc1ccc(-c2c(C#N)c(N)nc(SCc3csc(-c4ccccc4Cl)n3)c2C#N)cc1	0.695	1.53	9.4 ×10⁵ /M/min	0.024	> 80	–	–	–	–	–	–
COc1ccc(-c2c(C#N)c(N)nc(SCc3csc(-c4ccc(Cl)cc4)n3)c2C#N)cc1	2.2	2.55	2.6 ×10⁶ /M/min	0.0076	> 80	2.9	83	> 100	5.8	19	20
COc1ccc(-c2c(C#N)c(N)nc(SCc3csc(-c4ccc(Br)cn4)n3)c2C#N)cc1	0.555	1.71	1.4 ×10⁶ /M/min	0.03	> 80	–	–	–	–	–	–
COc1ccc(-c2c(C#N)c(N)nc(SCc3csc(-c4ccc(Br)cc4)n3)c2C#N)cc1	0.833	1.55	2.4 ×10⁶ /M/min	0.02	> 80	–	–	–	–	–	–
N#Cc1c(N)nc(SCc2csc(-c3ccc(Cl)cc3)n2)c(C#N)c1-c1ccc(OCCO)cc1 [CAPADENOSON]	0.463	1.42	2.4 ×10⁷ /M/min	0.036	> 80	1.1	97	> 100	0	1.2	2.5
COc1ccc(-c2c(C#N)c(N)nc(SCc3csc(-c4ccc(Cl)cn4)n3)c2C#N)cc1	0.477	1.64	3.4 ×10⁶ /M/min	0.035	> 80	–	–	–	–	–	–
N#Cc1c(N)nc(SCc2csc(-c3ccc(Cl)cc3)n2)c(C#N)c1-c1ccc(O)cc1	0.595	2.07	4.3 ×10⁶ /M/min	0.028	> 80	–	–	–	–	–	–
COc1ccc(-c2c(C#N)c(N)nc(SCc3csc(-c4ccc(F)cc4)n3)c2C#N)cc1	0.505	1.56	4.6 ×10⁶ /M/min	0.033	–	–	–	–	–	–	–
COc1ccc(-c2c(C#N)c(N)nc(SCc3csc(N4CCOCC4)n3)c2C#N)cc1	–	1.12	–	–	> 80	1.9	104	> 100	0	51	0
COc1ccc(-c2c(C#N)c(N)nc(SCc3csc(-c4ccccc4)n3)c2C#N)cc1	–	1.23	–	–	> 80	1.9	105	> 100	0	27	63
COc1ccc(-c2c(C#N)c(N)nc(SCc3csc(-c4ccccn4)n3)c2C#N)cc1	–	1.08	–	–	> 80	7.6	99	> 100	0	22	0
COc1ccc(-c2c(C#N)c(N)nc(SCc3nc(-c4ccc(Cl)cc4)sc3Cl)c2C#N)cc1	0.595	1.79	1.4 ×10⁶ /M/min	0.028	–	–	–	–	–	–	–
COc1ccc(-c2c(C#N)c(N)nc(SCc3csc(-c4cccc(Cl)c4)n3)c2C#N)cc1	0.667	1.6	7.7 ×10⁵ /M/min	0.025	> 80	–	–	–	–	–	–
